Measurements from ChEMBL document CHEMBL1136049, “Synthesis of syn- and anti-1-amino-3-[18F]fluoromethyl-cyclobutane-1-carboxylic acid (FMACBC), potential PET ligands for tumor detection” (J Med Chem, 2002).

Columns and labels:
[1] = organism: Rattus norvegicus; assay: Radioactivity distribution in blood of normal fischer rat after injection of syn-[18F]-FMACBC after 30 min.; assay type: ADME, organism-based; conditions: in vivo, 0.5 h
Outline: (§1)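 Male Fischer 344 rats (200–250 g), normal, fed ad libitum, given ~85 μCi of 18F tracer in 0.3 mL sterile water IV through a tail vein catheter. Anesthesia was ketamine:xylazine IM. Groups of four were killed at 5, 30, 60 and 120 min. Tissues were weighed and gamma-counted against dose standards, decay-corrected, and expressed as mean % injected dose per gram.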

[2] = organism: Rattus norvegicus; assay: Radioactivity distribution in heart of tumor-bearing fischer rat after injection of syn-[18F]-FMACBC after 5 min; assay type: ADME, organism-based; conditions: in vivo
Outline: (§2)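 Male Fischer 344 rats carrying intracranial rat 9L gliosarcoma, made by stereotaxic injection of 4 × 10^4 cells 17–19 days before. Awake restrained rats received ~35 μCi of 18F tracer in 0.3 mL sterile water IV by tail vein and were killed at 5, 60 or 120 min, n = 3–5. Tissues were weighed, gamma-counted, decay-corrected and expressed as % injected dose per gram.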

[3] = organism: Rattus norvegicus; assay: Radioactivity distribution in pancreas of normal fischer rat after injection of syn-[18F]-FMACBC after 120 min.; assay type: ADME, organism-based; conditions: in vivo, 2 h
Outline: (§3)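 Normal male Fischer 344 rats (200–250 g) were anesthetised with ketamine:xylazine i.m. and given about 85 μCi tracer in 0.3 mL sterile water via a tail vein catheter. Groups of four were killed at 5, 30, 60 and 120 min. Selected tissues were weighed and gamma counted with dose standards, decay-corrected, and expressed as mean %ID/g.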

[4] = organism: Rattus norvegicus; assay: Radioactivity distribution in tumor of tumor-bearing fischer rat after injection of anti-[18F]FMACBC after 5 min; assay type: ADME, organism-based; conditions: in vivo
Outline: (§4)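 Male Fischer 344 rats with intracranial 9L gliosarcoma (4 × 10^4 cells stereotaxically implanted; used 17–19 days after implantation). About 35 μCi tracer in 0.3 mL sterile water was given by tail vein to awake, restrained rats. Rats were killed at 5, 60 or 120 min. Tissues, tumor and contralateral brain were weighed and gamma counted, decay-corrected, and expressed as %ID/g; n = 3–5 per time point.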

[5] = organism: Rattus norvegicus; assay: Radioactivity distribution in kidney of tumor-bearing fischer rat after injection of syn-[18F]-FMACBC after 60 min; assay type: ADME, organism-based; conditions: in vivo, 1 h; outline: as §2
[6] = organism: Rattus norvegicus; assay: Radioactivity distribution in pancreas of normal fischer rat after injection of anti-[18F]FMACBC after 5 min.; assay type: ADME, organism-based; conditions: in vivo; outline: as §3
[7] = organism: Rattus norvegicus; assay: Radioactivity distribution in brain of tumor-bearing fischer rat after injection of anti-[18F]FMACBC after 5 min; assay type: ADME, organism-based; conditions: in vivo; outline: as §2
[8] = organism: Rattus norvegicus; assay: Radioactivity distribution in blood of tumor-bearing fischer rat after injection of anti-[18F]FMACBC after 5 min; assay type: ADME, organism-based; conditions: in vivo; outline: as §2
[9] = organism: Rattus norvegicus; assay: Radioactivity distribution in bone of normal fischer rat after injection of anti-[18F]FMACBC after 5 min.; assay type: ADME, organism-based, Bone element; conditions: in vivo; outline: as §1
[10] = organism: Rattus norvegicus; assay: Radioactivity distribution in brain of normal fischer rat after injection of anti-[18F]FMACBC after 60 min.; assay type: ADME, organism-based; conditions: in vivo, 1 h; outline: as §1
[11] = organism: Rattus norvegicus; assay: Radioactivity distribution in liver of normal fischer rat after injection of anti-[18F]FMACBC after 120 min.; assay type: ADME, organism-based; conditions: in vivo, 2 h; outline: as §1
[12] = organism: Rattus norvegicus; assay: Radioactivity distribution in kidney of tumor-bearing fischer rat after injection of syn-[18F]-FMACBC after 120 min; assay type: ADME, organism-based; conditions: in vivo, 2 h; outline: as §2
[13] = organism: Rattus norvegicus; assay: Radioactivity distribution in blood of normal fischer rat after injection of anti-[18F]FMACBC after 60 min.; assay type: ADME, organism-based; conditions: in vivo, 1 h; outline: as §1
[14] = organism: Rattus norvegicus; assay: Radioactivity distribution in tumor of tumor-bearing fischer rat after injection of anti-[18F]FMACBC after 60 min; assay type: ADME, organism-based; conditions: in vivo, 1 h; outline: as §4
[15] = organism: Rattus norvegicus; assay: Radioactivity distribution in brain of tumor-bearing fischer rat after injection of syn-[18F]-FMACBC after 120 min; assay type: ADME, organism-based; conditions: in vivo, 2 h; outline: as §2
[16] = organism: Rattus norvegicus; assay: Radioactivity distribution in blood of normal fischer rat after injection of anti-[18F]FMACBC after 120 min.; assay type: ADME, organism-based; conditions: in vivo, 2 h; outline: as §1
[17] = organism: Rattus norvegicus; assay: Radioactivity distribution in heart of normal fischer rat after injection of anti-[18F]FMACBC after 30 min.; assay type: ADME, organism-based; conditions: in vivo, 0.5 h; outline: as §1
[18] = organism: Rattus norvegicus; assay: Radioactivity distribution in blood of tumor-bearing fischer rat after injection of syn-[18F]-FMACBC after 5 min; assay type: ADME, organism-based; conditions: in vivo; outline: as §2
[19] = organism: Rattus norvegicus; assay: Radioactivity distribution in testis of tumor-bearing fischer rat after injection of anti-[18F]FMACBC after 120 min; assay type: ADME, organism-based; conditions: in vivo, 2 h; outline: as §4
[20] = organism: Rattus norvegicus; assay: Radioactivity distribution in pancreas of normal fischer rat after injection of anti-[18F]FMACBC after 120 min.; assay type: ADME, organism-based; conditions: in vivo, 2 h; outline: as §3
[21] = organism: Rattus norvegicus; assay: Radioactivity distribution in heart of normal fischer rat after injection of syn-[18F]-FMACBC after 120 min.; assay type: ADME, organism-based; conditions: in vivo, 2 h; outline: as §1
[22] = organism: Rattus norvegicus; assay: Radioactivity distribution in spleen of normal fischer rat after injection of anti-[18F]FMACBC after 5 min.; assay type: ADME, organism-based; conditions: in vivo; outline: as §3
[23] = organism: Rattus norvegicus; assay: Radioactivity distribution in kidney of normal fischer rat after injection of anti-[18F]FMACBC after 30 min.; assay type: ADME, organism-based; conditions: in vivo, 0.5 h; outline: as §1
[24] = organism: Rattus norvegicus; assay: Radioactivity distribution in liver of tumor-bearing fischer rat after injection of anti-[18F]FMACBC after 5 min; assay type: ADME, organism-based; conditions: in vivo; outline: as §4
[25] = organism: Rattus norvegicus; assay: Radioactivity distribution in blood of normal fischer rat after injection of syn-[18F]-FMACBC after 5 min.; assay type: ADME, organism-based; conditions: in vivo; outline: as §1
[26] = organism: Rattus norvegicus; assay: Radioactivity distribution in blood of normal fischer rat after injection of anti-[18F]FMACBC after 30 min.; assay type: ADME, organism-based; conditions: in vivo, 0.5 h; outline: as §1
[27] = organism: Rattus norvegicus; assay: Radioactivity distribution in brain of normal fischer rat after injection of syn-[18F]-FMACBC after 30 min.; assay type: ADME, organism-based; conditions: in vivo, 0.5 h; outline: as §1
[28] = organism: Rattus norvegicus; assay: Radioactivity distribution in lung of tumor-bearing fischer rat after injection of anti-[18F]FMACBC after 5 min; assay type: ADME, organism-based; conditions: in vivo; outline: as §4
[29] = organism: Rattus norvegicus; assay: Radioactivity distribution in kidney of normal fischer rat after injection of syn-[18F]-FMACBC after 120 min.; assay type: ADME, organism-based; conditions: in vivo, 2 h; outline: as §1
[30] = organism: Rattus norvegicus; assay: Radioactivity distribution in bone of normal fischer rat after injection of syn-[18F]-FMACBC after 5 min.; assay type: ADME, organism-based, Bone element; conditions: in vivo; outline: as §1
[31] = organism: Rattus norvegicus; assay: Radioactivity distribution in bone of normal fischer rat after injection of anti-[18F]FMACBC after 30 min.; assay type: ADME, organism-based, Bone element; conditions: in vivo, 0.5 h; outline: as §1
[32] = organism: Rattus norvegicus; assay: Radioactivity distribution in testis of tumor-bearing fischer rat after injection of syn-[18F]-FMACBC after 5 min; assay type: ADME, organism-based; conditions: in vivo; outline: as §4
[33] = organism: Rattus norvegicus; assay: Radioactivity distribution in muscle of tumor-bearing fischer rat after injection of anti-[18F]FMACBC after 5 min; assay type: ADME, organism-based, Muscle tissue; conditions: in vivo; outline: as §4
[34] = organism: Rattus norvegicus; assay: Radioactivity distribution in heart of normal fischer rat after injection of syn-[18F]-FMACBC after 60 min.; assay type: ADME, organism-based; conditions: in vivo, 1 h; outline: as §1
[35] = organism: Rattus norvegicus; assay: Radioactivity distribution in testis of normal fischer rat after injection of syn-[18F]-FMACBC after 60 min.; assay type: ADME, organism-based; conditions: in vivo, 1 h; outline: as §3
[36] = organism: Rattus norvegicus; assay: Radioactivity distribution in liver of tumor-bearing fischer rat after injection of syn-[18F]-FMACBC after 120 min; assay type: ADME, organism-based; conditions: in vivo, 2 h; outline: as §4
[37] = organism: Rattus norvegicus; assay: Radioactivity distribution in bone of tumor-bearing fischer rat after injection of syn-[18F]-FMACBC after 120 min; assay type: ADME, organism-based, Bone element; conditions: in vivo, 2 h; outline: as §2
[38] = organism: Rattus norvegicus; assay: Radioactivity distribution in testis of tumor-bearing fischer rat after injection of anti-[18F]FMACBC after 5 min; assay type: ADME, organism-based; conditions: in vivo; outline: as §4
[39] = organism: Rattus norvegicus; assay: Radioactivity distribution in liver of normal fischer rat after injection of syn-[18F]-FMACBC after 30 min.; assay type: ADME, organism-based; conditions: in vivo, 0.5 h; outline: as §1
[40] = organism: Rattus norvegicus; assay: Radioactivity distribution in testis of normal fischer rat after injection of syn-[18F]-FMACBC after 5 min.; assay type: ADME, organism-based; conditions: in vivo; outline: as §3
[41] = organism: Rattus norvegicus; assay: Radioactivity distribution in heart of tumor-bearing fischer rat after injection of syn-[18F]-FMACBC after 120 min; assay type: ADME, organism-based; conditions: in vivo, 2 h; outline: as §2

Q: Which ID/g [1] does the source give for `N[C@]1(C(=O)O)C[C@@H](CF)C1` here?
A: The ID/g was 0.33%.

Q: And the ID/g [2]?
A: The ID/g was 0.52%.

Q: And the ID/g [3]?
A: Its ID/g is 3.88%.

Q: What about the ID/g [4] of the same compound?
A: The ID/g was 1.28%.

Q: And the ID/g [5]?
A: The ID/g was 0.42%.

Q: And the ID/g [6]?
A: The ID/g was 2.56%.

Q: What about the ID/g [7] of the same compound?
A: Its ID/g is 0.17%.

Q: What about the ID/g [8] of the same compound?
A: Its ID/g is 0.51%.

Q: And the ID/g [9]?
A: The ID/g was 0.52%.

Q: What about the ID/g [10] of the same compound?
A: The ID/g was 0.25%.

Q: What about the ID/g [11] of the same compound?
A: Its ID/g is 0.48%.

Q: And the ID/g [12]?
A: The ID/g was 0.34%.

Q: And the ID/g [13]?
A: Its ID/g is 0.33%.

Q: What about the ID/g [14] of the same compound?
A: Its ID/g is 2.5%.

Q: And the ID/g [15]?
A: Its ID/g is 0.27%.

Q: What about the ID/g [16] of the same compound?
A: Its ID/g is 0.31%.

Q: And the ID/g [17]?
A: The ID/g was 0.68%.

Q: What about the ID/g [18] of the same compound?
A: The ID/g was 0.44%.

Q: What about the ID/g [19] of the same compound?
A: The ID/g was 0.23%.

Q: What about the ID/g [20] of the same compound?
A: The ID/g was 4.09%.

Q: And the ID/g [21]?
A: The ID/g was 0.6%.

Q: And the ID/g [22]?
A: The ID/g was 1.03%.

Q: And the ID/g [23]?
A: The ID/g was 0.67%.

Q: What about the ID/g [24] of the same compound?
A: Its ID/g is 0.87%.

Q: And the ID/g [25]?
A: Its ID/g is 0.53%.

Q: And the ID/g [26]?
A: Its ID/g is 0.39%.

Q: What about the ID/g [27] of the same compound?
A: Its ID/g is 0.24%.

Q: What about the ID/g [28] of the same compound?
A: Its ID/g is 0.55%.

Q: And the ID/g [29]?
A: The ID/g was 0.46%.

Q: What about the ID/g [30] of the same compound?
A: The ID/g was 0.7%.

Q: What about the ID/g [31] of the same compound?
A: The ID/g was 0.31%.

Q: What about the ID/g [32] of the same compound?
A: The ID/g was 0.19%.

Q: And the ID/g [33]?
A: The ID/g was 0.57%.

Q: What about the ID/g [34] of the same compound?
A: Its ID/g is 0.64%.

Q: What about the ID/g [35] of the same compound?
A: The ID/g was 0.23%.

Q: What about the ID/g [36] of the same compound?
A: Its ID/g is 0.25%.

Q: What about the ID/g [37] of the same compound?
A: Its ID/g is 0.13%.

Q: What about the ID/g [38] of the same compound?
A: The ID/g was 0.23%.

Q: What about the ID/g [39] of the same compound?
A: Its ID/g is 0.37%.

Q: What about the ID/g [40] of the same compound?
A: The ID/g was 0.32%.

Q: And the ID/g [41]?
A: Its ID/g is 0.33%.
